Screens: PubChem BioAssay, several laboratories
Sampled rows, rich in hits. Any-hit rate of the full collection: about 9.4%.
Mdm2-MdmX inh – inhibitors of human Mdm2-MdmX association, primary screen, cell-based, luminescence, split luciferase, SaOS-2, uHTS. 3% of 330,000 active. Protein Mdm4 (Homo sapiens) + E3 ubiquitin-protein ligase Mdm2 (Homo sapiens), …. SaOS-2 split-luciferase Mdm2/MdmX complementation. inhibition, % at 8 µM;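 active means inhibition of at least 50% at 8 µM in the primary screen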
Target sequence (O15151 whole entry, looked up): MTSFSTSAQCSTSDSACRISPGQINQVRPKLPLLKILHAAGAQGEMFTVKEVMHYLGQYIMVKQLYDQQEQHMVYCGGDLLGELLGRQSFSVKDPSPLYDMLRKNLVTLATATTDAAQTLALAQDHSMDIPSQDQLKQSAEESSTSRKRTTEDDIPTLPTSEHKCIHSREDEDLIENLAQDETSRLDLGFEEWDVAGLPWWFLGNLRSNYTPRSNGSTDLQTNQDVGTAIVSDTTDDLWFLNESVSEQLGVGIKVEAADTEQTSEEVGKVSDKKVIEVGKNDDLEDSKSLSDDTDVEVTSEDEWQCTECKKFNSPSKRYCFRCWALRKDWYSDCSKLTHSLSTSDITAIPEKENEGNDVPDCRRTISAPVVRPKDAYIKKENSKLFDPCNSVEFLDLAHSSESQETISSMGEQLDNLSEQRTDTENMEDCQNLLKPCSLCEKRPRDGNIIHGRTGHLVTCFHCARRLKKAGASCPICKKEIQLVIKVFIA
Target sequence (Q00987 whole entry, looked up): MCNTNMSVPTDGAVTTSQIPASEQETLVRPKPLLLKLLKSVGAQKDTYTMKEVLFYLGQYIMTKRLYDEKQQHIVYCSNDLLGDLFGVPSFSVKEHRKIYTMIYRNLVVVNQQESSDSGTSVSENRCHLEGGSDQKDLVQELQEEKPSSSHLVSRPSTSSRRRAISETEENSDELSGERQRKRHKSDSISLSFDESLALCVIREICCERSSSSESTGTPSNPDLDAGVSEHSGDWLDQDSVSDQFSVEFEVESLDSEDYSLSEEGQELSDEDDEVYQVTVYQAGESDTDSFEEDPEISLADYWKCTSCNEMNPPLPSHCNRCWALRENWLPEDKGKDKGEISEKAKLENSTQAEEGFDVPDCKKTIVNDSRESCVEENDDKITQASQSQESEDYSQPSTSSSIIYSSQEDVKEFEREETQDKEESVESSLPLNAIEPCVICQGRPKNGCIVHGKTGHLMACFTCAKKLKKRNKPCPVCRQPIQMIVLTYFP
Beta apoptosis – inhibitors of cytokine-induced beta cell apoptosis, primary screen, luminescence; INS-1E cytokine-induced death, ATP luminescence, 48 h; percent of positive-control rescue, neutral wells zero; protection from apoptosis, % (test concentration not listed); 0.8% of 300,000 active; AID 435005, 2010;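 active means Every replicate reaches about 75%, or at least half do and their mean reaches it too, limit read from the data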;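 further: 0% = cytokine-treated negative control wells and 100% = positive control rescue; higher means more ATP so stronger rescue from cytokine killing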
CSC inhib – cancer stem cell viability inhibitors, primary screen, luminescence. cancer stem cell-like cells viability. inhibition, % at 7.5 µM. 1.1% of 300,000 active. AID 2717, 2010; in the data active means inhibition above about 75%; tested in HMLE shEcad cells
T cruzi inh – inhibitors of intracellular T. cruzi growth, primary screen, luminescence, NIH3T3 host cells; T. cruzi beta-gal in NIH3T3, 90 h; inhibition, % (test concentration not listed); 1.4% of 300,000 active;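 active means mean inhibition across valid replicates above about 55%, limit read from the data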;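 further: signal also drops with host cell toxicity which is not excluded here; 0% = plate median of DMSO wells and 100% = zero luminescence signal; higher percent means less beta-gal luminescence so fewer parasites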
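Incubation – ≥90 h infection period, 3 h prior cell attachment · System – NIH/3T3 fibroblasts plus reporter T. cruzi · Doses – compound pinned at 50 nL/well, DMSO · Read-out basis – percent inhibition of parasite-derived β-gal signal · Signal – luminescent β-galactosidase signal after 60 min lysis · Also added – 5000 T. cruzi trypomastigotes/well · Medium – Low-serum DMEM with 2% FBS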
Lmaj promast – Leishmania major promastigote growth inhibition, primary screen; Leishmania major promastigotes, resazurin fluorescence viability; inhibition, % at 10 µM; 9% of 200,000 active; AID 1063, 2008; in the data active means inhibition above about 50%;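 further: promastigotes grown with compound for 44 hours at 28 °C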
SKKanGAS inh – S. pyogenes SKKanGAS growth inhibitors in kanamycin, primary screen, streptokinase expression inhibitor project, SKKanGAS strain, BacTiter-Glo luminescence | AID 1662, 2009 | inhibition, % at 7.5 µM | 6 h | 1.3% of 300,000 active;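 active means mean replicate score, as percent of positive control median, at least 50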;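 further: strain carries kanamycin resistance gene driven by streptokinase promoter and grows in 40 µg/ml kanamycin; loss of luminescence reflects streptokinase promoter inhibition or plain growth inhibition; 0% = median of DMSO wells and 100% = positive control at its reference dose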
* = called active by the depositor; nt = no result shown.

SMILES	Mdm2-MdmX inh	Beta apoptosis	CSC inhib	T cruzi inh	Lmaj promast	SKKanGAS inh
COc1ccc(-n2c(CNCCc3ccc(C)cc3)nc3ccccc3c2=O)cc1	-8	9	-5	34	nt	5
Cc1ccc(N2CCN(CCc3ccccc3)CC2)cc1	-3	-3	29	-5	84*	nt
C=CCn1c(O)c(C(C)=Nc2ccc(N(CC)CC)cc2)c(=O)[nH]c1=O	36	1	45	6	5	76*
Cc1ccc(OCC(=O)N2CCN(Cc3ccc4c(c3)OCO4)CC2)cc1	10	-5	-6	18	83*	-24
COC(=O)c1c(C)[nH]c(C(=O)C(Cc2ccccc2)N(C)C)c1C (stereo unspecified)	18	-6	-1	24	100*	10
Cc1cccc(OCC(=O)N2CCN(Cc3ccc([N+](=O)[O-])cc3)CC2)c1	12	1	0	21	58*	-3
CN1CCC(N(C)c2nc(-c3ccccc3)nc3ccccc23)CC1	14	10	29	25	101*	-2
Cc1ccccc1C1=NCC(=O)N(CC(=O)NCc2ccco2)c2sc3c(c21)CCCC3	7	-3	-20	nt	93*	nt
O=C1NC(=O)N(CCC2=CCCCC2)C(=O)/C1=C\c1cccs1	8	-9	13	-8	55*	4
O=C(Cc1ccc(Br)cc1)N1CCN(Cc2ccccc2)CC1	-3	-10	nt	-15	87*	2
CC1CCCN(c2ccc(C(=O)N3CCC4(CC3)OCCO4)cc2[N+](=O)[O-])C1 (stereo unspecified)	0	-27	116*	12	-3	-4
O=C(N/N=C/c1c(O)n(Cc2ccc(F)cc2)c(=O)[nH]c1=O)c1ccccc1O	23	-2	42	-14	-6	97*
O=c1[nH]c(=O)n(CCc2ccccc2)c(O)c1C=NCCN1CCNCC1	-2	-2	4	15	1	-2
Nc1ccccc1C(=O)OCCc1ccccc1	-164	1	2	nt	nt	nt
CC(C)CCn1c(=O)c(C(=O)Nc2ccccc2S(N)(=O)=O)c(O)c2ccccc21	42	nt	47	39	100*	45
Nc1c(C(=O)NCCCc2ccccc2)c2nc3ccccc3nc2n1Cc1cccs1	16	-12	43	58*	48	-1
CCOc1ccc(-c2cc(C)[n+](CCO)c(-c3ccc(OCC)cc3)c2)cc1	21	37	nt	72*	99*	-19
Cc1cnc(NC(=O)CN2CCCCC2)s1	-30	-3	-3	3	nt	4
CCN1CCN(Cc2cc(Br)cc(OC)c2O)CC1	5	-1	-4	21	8	-12
Cc1ncc(CN2CCCC(C(=O)c3ccc(C(C)(C)C)cc3)C2)s1 (stereo unspecified)	-3	54	14	-4	91*	2
CCN(c1ccc(C(O)(C(=O)OC)C(F)(F)F)cc1)S(=O)(=O)c1ccccc1 (stereo unspecified)	2	-3	-6	-7	99*	0
Cc1cc(C)c2c(ccc3cccc[n+]32)c1	29	82*	-11	13	nt	-6
CCCn1cc(CN2CCCC(C(=O)c3cccc(OC)c3)C2)c(C)n1 (stereo unspecified)	10	-3	-4	50	26	5
CC(=O)OC1N=C(c2ccccc2)c2cc(Br)ccc2N(C)C1=O (stereo unspecified)	18	-7	-20	-4	-4	-1
Cn1c(O)c(C(=Nc2ccc(F)cc2)c2ccccc2Cl)c(=O)n(C)c1=O	6	-13	-14	8	nt	-4
SMILES	Mdm2-MdmX inh	Beta apoptosis	CSC inhib	T cruzi inh	Lmaj promast	SKKanGAS inh
Cc1ccc(-c2cc(-c3ccccc3)cc(-c3ccccc3)[n+]2-c2ccccc2C(=O)O)cc1	27	31	-3	45	nt	0
CNC(C)Cc1ccccc1Sc1ccc(O)cc1 (stereo unspecified)	28	-7	8	-1	100*	3
CCC(C#N)(CC)P(=S)(c1ccccc1)c1ccccc1	-5	10	11	14	100*	19
O=C(c1cccc(C(F)(F)F)c1)C1CCCN(Cc2ccccc2O)C1 (stereo unspecified)	13	0	nt	21	84*	2
COC(=O)C1=C(c2ccc(S(C)(=O)=O)cc2)C[C@@H]2CC[C@H]1N2C(=O)NC(C)C	0	-2	1	-11	nt	-2
C=Cn1ccnc1P(O)(=S)c1nc(C)c(CCOC(C)=O)s1 (stereo unspecified)	15	2	-12	-14	-8	3
COc1cccc(C(=O)C2CCCN(Cc3ccc(F)cc3)C2)c1 (stereo unspecified)	-13	-5	13	31	nt	-4
Cc1ccc(C(c2nnnn2Cc2ccccc2)N2CC=C(c3ccc(F)cc3)CC2)cc1 (stereo unspecified)	-1	21	24	65*	16	0
CC(C)COC(=O)c1ccccc1C(=O)OCC(C)C	19	-8	-1	-2	nt	0
CCCCn1c(N)c(C(=O)OCC2CCCO2)c2nc3ccccc3nc21 (stereo unspecified)	14	16	-5	11	100*	16
COc1cccc(-n2c(CN3CCN(C)CC3)nc3ccc([N+](=O)[O-])cc3c2=O)c1	-14	6	-8	12	43	-6
COc1ccc(C(=O)C2CCCN(Cc3cnc(C)s3)C2)c(OC)c1 (stereo unspecified)	16	33	-18	8	87*	2
O=C1NC(=O)N(Cc2ccco2)C(=O)/C1=C/c1ccc(-c2cccc([N+](=O)[O-])c2)o1	27	-8	7	-10	99*	nt
NCCc1c[nH]c2ccccc12	4	-8	-5	nt	-3	nt
COc1ccc(CN2C(=O)NC(=O)/C(=C\c3ccco3)C2=O)cc1	9	-6	3	6	-7	-7
N=C1c2ccccc2CN1NC(=O)c1ccc(Br)cc1	4	2	-6	-31	6	-1
CN1C(=O)c2ccccc2Sc2ccc(C(=O)N3CCC4(CC3)OCCO4)cc21	15	2	-13	8	-5	-1
